ChEMBL document CHEMBL3868590, “Quambalarine B, a Secondary Metabolite from Quambalaria cyanescens with Potential Anticancer Properties” (J Nat Prod, 2016)
Calls of active or inactive are those of the source. The rule behind the calls is not given here.

Columns and labels:
[1] = Downregulation of P70S6K protein expression in human NALM6 cells at EC50 measured after 24 hrs by immunoblot analysis; format: functional, cell-based; details: NALM-6
Summary of the method: (§1)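 Cells prepared as for RT-qPCR (7.5 × 10^5 cells/mL). Treated either with the line-specific EC50 concentration over a time course, or 24 h with graded concentrations up to that EC50. Cells washed with phosphatase inhibitors and lysed in RIPA; 40 μg protein per lane on SDS-PAGE, then nitrocellulose. Immunoblotted for C-MYC, P70S6K, p-P70S6K (Ser424) and actin.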

[2] = Cytotoxicity against PHA/LPS-stimulated CD3-positive T-lymphocytes in eFluor-670-labeled human PBMC assessed as divided cells at 2 umol/L administered post 18 hrs of PHA/LPS-stimulation measured after 72 hrs by Hoechst-33258 staining-based FACS analysis (reference value: 24.2%); format: toxicity; details: t-cell, 2 µM
Summary of the method: (§2)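 PBMC were labelled with 1 μmol/L CPD, stimulated with PHA (5 μg/mL) plus LPS (1 μg/mL), and seeded at 3 × 10^5 cells/well in 300 μL. Compound was added after 18 h and left for 72 h. Cells were stained with anti-CD3. Unstimulated cells set the CPD+ gate. Proliferation index, division index and % divided were calculated for CPD+CD3+ Hoechst-negative cells.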

[3] = test system: NALM-6; experiment: Cytostatic activity against human NALM6 cells assessed as population doubling level at 2 umol/L after 6 days using Burker counting chamber (reference value: 3.44); format: functional
Summary of the method: (§3)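 Cells were seeded at 2.5 × 10^5 cells/mL in DMSO-containing medium, with or without 2 μmol/L compound. Cells were counted daily in a Bürker chamber. PDL was calculated as log(Nf/N0)/log 2 over 6 days. Values are mean ± SD of three experiments, compared with DMSO controls.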

[4] = test system: REH; experiment: Cytostatic activity against eFluor670-labelled human REH cells assessed as live cells at 2 umol/L measured immediately after compound addition by Hoechst-33258 staining-based FACS analysis (reference value: 44.1%); format: functional
[5] = test system: Jurkat; experiment: Cytostatic activity against eFluor670-labelled human Jurkat cells assessed as live cells at 2 umol/L measured immediately after compound addition by Hoechst-33258 staining-based FACS analysis (reference value: 98.2%); format: functional
[6] = test system: REH; experiment: Cytostatic activity against human REH cells assessed as population doubling level at 2 umol/L after 6 days by Burker counting chamber (reference value: 3.55); format: functional; summary of the method: as §3
[7] = Cytotoxicity against CD14+ monocytes in human PBMC population assessed as reduction in viable cells measured after 24 hrs by Hoechst-33258 staining-based FACS analysis; format: toxicity, cell-based, Monocyte
Summary of the method: (§4)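 PBMC were isolated from blood on a Ficoll-Paque gradient and seeded at 1 × 10^5 cells/well in 400 μL RPMI1640. Cells were exposed to a range of compound concentrations for 24 h. Viable CD3+, CD14+ and CD20+ populations were measured as Hoechst 33258-negative singlets by flow cytometry. EC50 was obtained by five-parameter nonlinear regression.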

[8] = test system: Jurkat; experiment: Inhibition of P70S6K in human Jurkat cells assessed as inhibition of phosphorylated P70S6K expression up to 20 umol/L measured after 24 hrs by immunoblot analysis; format: cell-based; summary of the method: as §1
[9] = Cytotoxicity against human Jurkat cells assessed as reduction in viable cells measured after 24 hrs by Hoechst-33258 staining-based FACS analysis; format: functional, cell-based
Summary of the method: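 Leukemic lines kept in RPMI1640 with 10% FBS, penicillin/streptomycin, 37 °C, 5% CO2. Seeded at 2 × 10^5 cells/mL and exposed 24 h to a range of compound concentrations (DMSO stock); medium and DMSO negative controls. Live fraction taken from Hoechst 33258-negative singlets by flow cytometry. EC50 from five-parameter nonlinear regression.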

[10] = test system: REH; experiment: Inhibition of P70S6K in human REH cells assessed as decrease in C-MYC expression measured after 24 hrs by immunoblot analysis; format: cell-based; summary of the method: as §1
[11] = test system: Jurkat; experiment: Cytostatic activity against eFluor670-labelled human Jurkat cells assessed as live cells at 2 umol/L measured on day 1 by Hoechst-33258 staining-based FACS analysis (reference value: 98.2%); format: functional
[12] = test system: NALM-6; experiment: Decrease in C-MYC mRNA level in human NALM6 cells at EC50 measured after 24 hrs by RT-qPCR analysis; format: functional, cell-based
[13] = test system: REH; experiment: Cytostatic activity against eFluor670-labelled human REH cells assessed as live cells at 2 umol/L measured on day 5 by Hoechst-33258 staining-based FACS analysis (reference value: 85.6%); format: functional
[14] = biological target: Myc proto-oncogene protein (Homo sapiens) (UniProt P01106); experiment: Inhibition of C-MYC in human Jurkat cells assessed as decrease in GLS level at EC50 measured after 24 hrs by RT-qPCR analysis; format: cell-based
[15] = test system: REH; experiment: Inhibition of P70S6K in human REH cells assessed as decrease in phosphorylated P70S6K expression measured after 24 hrs by immunoblot analysis; format: cell-based; summary of the method: as §1
[16] = test system: REH; experiment: Cytostatic activity against eFluor670-labelled human REH cells assessed as live cells at 2 umol/L measured on day 2 by Hoechst-33258 staining-based FACS analysis (reference value: 90.8%); format: functional
[17] = biological target: Myc proto-oncogene protein (Homo sapiens) (UniProt P01106); experiment: Inhibition of C-MYC in human NALM6 cells assessed as decrease in GLS level at EC50 measured after 24 hrs by RT-qPCR analysis; format: cell-based; details: NALM-6
[18] = Cytotoxicity against PHA/LPS-stimulated CD3-positive T-lymphocytes in eFluor-670-labeled human PBMC assessed as proliferation index at 2 umol/L administered post 18 hrs of PHA/LPS-stimulation measured after 72 hrs by Hoechst-33258 staining-based FACS analysis (reference value: 1.58); format: toxicity; details: t-cell, 2 µM; summary of the method: as §2
[19] = test system: Jurkat; experiment: Cytostatic activity against human Jurkat cells at 2 umol/L measured after 2 to 3 days using Burker counting chamber; format: functional, cell-based; summary of the method: as §3
[20] = test system: Jurkat; experiment: Cytostatic activity against eFluor670-labelled human Jurkat cells assessed as live cells at 2 umol/L measured on day 2 by Hoechst-33258 staining-based FACS analysis (reference value: 97%); format: functional
[21] = biological target: Myc proto-oncogene protein (Homo sapiens) (UniProt P01106); experiment: Inhibition of C-MYC in human NALM6 cells assessed as decrease in LDHA level at EC50 measured after 24 hrs by RT-qPCR analysis; format: cell-based; details: NALM-6
[22] = test system: Jurkat; experiment: Inhibition of P70S6K in human Jurkat cells assessed as decrease in C-MYC expression measured after 24 hrs by immunoblot analysis; format: cell-based; summary of the method: as §1
[23] = test system: REH; experiment: Cytostatic activity against eFluor670-labelled human REH cells assessed as live cells at 2 umol/L measured on day 3 by Hoechst-33258 staining-based FACS analysis (reference value: 90.2%); format: functional
[24] = test system: NALM-6; experiment: Cytostatic activity against eFluor670-labelled human NALM6 cells assessed as live cells at 2 umol/L measured on day 2 by Hoechst-33258 staining-based FACS analysis (reference value: 97.7%); format: functional
[25] = biological target: Myc proto-oncogene protein (Homo sapiens) (UniProt P01106); experiment: Inhibition of C-MYC in human REH cells assessed as decrease in LDHA level at EC50 measured after 24 hrs by RT-qPCR analysis; format: cell-based
[26] = test system: NALM-6; experiment: Cytostatic activity against eFluor670-labelled human NALM6 cells assessed as live cells at 2 umol/L measured on day 3 by Hoechst-33258 staining-based FACS analysis (reference value: 98.6%); format: functional
[27] = Cytotoxicity against B lymphocytes in human PBMC population assessed as reduction in viable cells measured after 24 hrs by Hoechst-33258 staining-based FACS analysis; format: toxicity, cell-based, B-cell; summary of the method: as §4

Myc proto-oncogene protein (Homo sapiens), sequence (P01106 whole entry): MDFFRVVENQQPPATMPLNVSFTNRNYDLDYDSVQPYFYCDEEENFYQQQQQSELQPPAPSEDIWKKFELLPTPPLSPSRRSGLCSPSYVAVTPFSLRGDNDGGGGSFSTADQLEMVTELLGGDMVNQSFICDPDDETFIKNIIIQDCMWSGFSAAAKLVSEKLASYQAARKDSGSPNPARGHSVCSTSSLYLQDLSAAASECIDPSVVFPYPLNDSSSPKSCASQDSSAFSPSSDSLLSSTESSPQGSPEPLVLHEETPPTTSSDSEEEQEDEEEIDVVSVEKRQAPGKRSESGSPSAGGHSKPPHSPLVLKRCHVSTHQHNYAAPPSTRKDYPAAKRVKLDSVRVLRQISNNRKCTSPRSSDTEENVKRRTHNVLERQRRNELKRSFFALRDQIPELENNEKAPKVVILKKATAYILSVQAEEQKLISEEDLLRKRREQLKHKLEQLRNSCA

inhibition [14]: Active
inhibition [17]: Active
inhibition [21]: Active
inhibition [25]: Active
Structure (SMILES): CCCCCC(=O)C1=C(O)C(=O)c2c(O)c(O)cc(O)c2C1=O
Activity [1]: Active
Activity [2]: 15.9%
Activity [3]: 1.75
Activity [4]: 44.1%
Activity [5]: 98.2%
Activity [6]: 1.32
EC50 at 24 h [7]: 15.1 µM
inhibition [8]: Active
EC50 [9]: 7.41 µM
inhibition [10]: Dose-dependent effect
Activity [11]: 88.4%
Activity [12]: Active
Activity [13]: 4.17%
inhibition [15]: Dose-dependent effect
Activity [16]: 40.2%
Activity_index [18]: 1.23
Activity [19]: Active
Activity [20]: 70.1%
inhibition [22]: Dose-dependent effect
Activity [23]: 15.8%
Activity [24]: 97.7%
Activity [26]: 98.1%
EC50 at 24 h [27]: > 50 µM
